ChEMBL document CHEMBL1145425, “Antitumor agents 259. Design, syntheses, and structure-activity relationship study of desmosdumotin C analogs” (2007)
≈ marks a conversion by molar mass, not a printed value.

Tests used:
Type in all cases: functional
KB [1] = assay: Cytotoxicity against human vincristine-resistant KB cells; settings: read-out: ED50 (the source's name)
How it was run: (§1)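 Sulforhodamine B growth assay. Lines kept in RPMI-1640 with 25 mM HEPES, 0.25% sodium bicarbonate, 10% FBS and kanamycin. Trypsinized cells seeded at 1500–7500 per well, with compound added from DMSO-diluted stock. After 3 days, attached cells fixed with cold 50% TCA, stained with 0.4% SRB, dye solubilized, absorbance read at 562 nm. ED50 is 50% growth reduction, averaged over at least three independent determinations.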

KB [2] = assay: Cytotoxicity against human KB cells; settings: read-out: ED50 (the source's name); how it was run: as §1
A549 = assay: Cytotoxicity against human A549 cells; settings: read-out: ED50 (the source's name); how it was run: as §1
1A9 = assay: Cytotoxicity against human 1A9 cells; settings: read-out: ED50 (the source's name); how it was run: as §1
HUVEC [3] = assay: Cytotoxicity against HUVEC; settings: Homo sapiens, read-out: ED50 (the source's name)
How it was run: (§2)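 HUVEC seeded at 1.5×10^3 per well in EGM-2; after 24 h (day zero) compound added in EGM-2 at 2× the desired concentration. Day-zero plate stained with crystal violet. Remaining plates kept 72 h at 37 °C, then stained with 0.5% crystal violet in 20% MeOH. Dye eluted with 1:1 EtOH:0.1 M sodium citrate and read at 540 nm. Run per the NCI Angiogenesis Resource Center protocol.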

HUVEC [4] = assay: Antiangiogenesis activity against HUVEC; settings: Homo sapiens, read-out: ED50 (the source's name); how it was run: as §2
PC-3 = assay: Cytotoxicity against human PC3 cells; settings: read-out: ED50 (the source's name); how it was run: as §1
A-431 = assay: Cytotoxicity against human A431 cells; settings: read-out: ED50 (the source's name); how it was run: as §1
HCT-8 = assay: Cytotoxicity against human HCT8 cells; settings: read-out: ED50 (the source's name); how it was run: as §1

For `COC1=C(C)C(=O)/C(=C(O)/C=C/c2nccs2)C(=O)C1(C)C`, the EC50 (KB [1]) was 3 µg/mL (≈ 9.39 µM), the EC50 (KB [2]) was 4.3 µg/mL (≈ 13.5 µM) and the EC50 (A549) was 3.5 µg/mL (≈ 11 µM). It also gave an EC50 (1A9) of 3.5 µg/mL (≈ 11 µM), an EC50 (HUVEC [3]) of 1.6 µg/mL (≈ 5.01 µM) and an EC50 (HUVEC [4]) of under 4 µg/mL. It also gave an EC50 (PC-3) of 10.8 µg/mL (≈ 33.8 µM), an EC50 (A-431) of 6 µg/mL (≈ 18.8 µM) and an EC50 (HCT-8) of 5.1 µg/mL (≈ 16 µM).
`COC1=CC(O)=C(C(=O)/C=C/c2ccccc2)C(=O)C1(C)C` was tested, and the EC50 (KB [1]) was 2.9 µg/mL (≈ 9.72 µM), the EC50 (KB [2]) was 4.1 µg/mL (≈ 13.7 µM) and the EC50 (A549) was over 5 µg/mL. The EC50 (1A9) was 3.6 µg/mL (≈ 12.1 µM), the EC50 (HUVEC [3]) was over 20 µg/mL and the EC50 (PC-3) was 14.2 µg/mL (≈ 47.6 µM). For the same compound, the EC50 (A-431) was 7 µg/mL (≈ 23.5 µM) and the EC50 (HCT-8) was 3.3 µg/mL (≈ 11.1 µM).
Work on `COC1=C(C)C(=O)/C(=C(O)/C=C/c2c(C)cccc2C)C(=O)C1(C)C` yielded an EC50 (KB [1]) of 2.1 µg/mL (≈ 6.17 µM), an EC50 (KB [2]) of 7.1 µg/mL (≈ 20.9 µM) and an EC50 (A549) of 8.3 µg/mL (≈ 24.4 µM). For the same compound, the EC50 (HUVEC [3]) was 3 µg/mL (≈ 8.81 µM), the EC50 (HUVEC [4]) was under 4 µg/mL and the EC50 (PC-3) was 17.1 µg/mL (≈ 50.2 µM). For the same compound, the EC50 (A-431) was 10.1 µg/mL (≈ 29.7 µM) and the EC50 (HCT-8) was 7.8 µg/mL (≈ 22.9 µM).
`COC1=C(C)C(=O)/C(=C(O)/C=C/c2ccc(Br)cc2)C(=O)C1(C)C` was tested, and the EC50 (KB [1]) was 1.9 µg/mL (≈ 4.86 µM), the EC50 (KB [2]) was 1.7 µg/mL (≈ 4.34 µM) and the EC50 (A549) was 1.4 µg/mL (≈ 3.58 µM). The EC50 (1A9) was 1.1 µg/mL (≈ 2.81 µM), the EC50 (HUVEC [3]) was 3.6 µg/mL (≈ 9.2 µM) and the EC50 (HUVEC [4]) was under 4 µg/mL. For the same compound, the EC50 (PC-3) was 17.7 µg/mL (≈ 45.2 µM), the EC50 (A-431) was 9 µg/mL (≈ 23 µM) and the EC50 (HCT-8) was 7.4 µg/mL (≈ 18.9 µM).
For `COC1=C(C)C(=O)/C(=C(O)/C=C/c2ccc(OC)cc2)C(=O)C1(C)C`, the EC50 (KB [1]) was 2.9 µg/mL (≈ 8.47 µM), the EC50 (KB [2]) was 3.6 µg/mL (≈ 10.5 µM) and the EC50 (A549) was 3 µg/mL (≈ 8.76 µM). For the same compound, the EC50 (1A9) was 2.8 µg/mL (≈ 8.18 µM), the EC50 (HUVEC [3]) was 2.5 µg/mL (≈ 7.3 µM) and the EC50 (HUVEC [4]) was under 4 µg/mL. The EC50 (PC-3) was 18.2 µg/mL (≈ 53.2 µM), the EC50 (A-431) was 9.2 µg/mL (≈ 26.9 µM) and the EC50 (HCT-8) was 5.6 µg/mL (≈ 16.4 µM).
`CCC1=C(OC)C(CC)(CC)C(=O)C(C(=O)/C=C/c2ccccc2)=C1O` gave an EC50 (KB [1]) of 1.2 µg/mL (≈ 3.39 µM), an EC50 (KB [2]) of 2.8 µg/mL (≈ 7.9 µM) and an EC50 (A549) of 3.4 µg/mL (≈ 9.59 µM). The EC50 (1A9) was 2.1 µg/mL (≈ 5.92 µM), the EC50 (PC-3) was 7.7 µg/mL (≈ 21.7 µM) and the EC50 (A-431) was 5.4 µg/mL (≈ 15.2 µM). It also gave an EC50 (HCT-8) of 2.8 µg/mL (≈ 7.9 µM).
`CC1=C(O)C(C)(C)C(=O)C(C(=O)/C=C/c2ccccc2)=C1O` showed an EC50 (KB [1]) of 6.5 µg/mL (≈ 21.8 µM), an EC50 (KB [2]) of 10.5 µg/mL (≈ 35.2 µM) and an EC50 (A549) of 9 µg/mL (≈ 30.2 µM). For the same compound, the EC50 (1A9) was 8 µg/mL (≈ 26.8 µM), the EC50 (HUVEC [3]) was 2.1 µg/mL (≈ 7.04 µM) and the EC50 (HUVEC [4]) was under 4 µg/mL. For the same compound, the EC50 (PC-3) was 17.8 µg/mL (≈ 59.7 µM), the EC50 (A-431) was 14 µg/mL (≈ 46.9 µM) and the EC50 (HCT-8) was 15.8 µg/mL (≈ 53 µM).
`CCC1=C(OC)C(CC)(CC)C(=O)C(C(=O)/C=C/c2ccc(C)cc2)=C1O` showed an EC50 (KB [1]) of 1 µg/mL (≈ 2.71 µM), an EC50 (KB [2]) of 3 µg/mL (≈ 8.14 µM) and an EC50 (A549) of 4.6 µg/mL (≈ 12.5 µM). For the same compound, the EC50 (1A9) was 4.3 µg/mL (≈ 11.7 µM), the EC50 (PC-3) was 15 µg/mL (≈ 40.7 µM) and the EC50 (A-431) was 10.3 µg/mL (≈ 28 µM). It also gave an EC50 (HCT-8) of 9.4 µg/mL (≈ 25.5 µM).
In the case of `CCCC1=C(OC)C(CCC)(CCC)C(=O)/C(=C(O)\C=C\c2ccc(Br)cc2)C1=O`, the EC50 (KB [1]) is reported as 0.9 µg/mL (≈ 1.89 µM), the EC50 (KB [2]) is reported as 0.9 µg/mL (≈ 1.89 µM) and the EC50 (A549) is reported as 1 µg/mL (≈ 2.1 µM). The EC50 (1A9) was 0.9 µg/mL (≈ 1.89 µM), the EC50 (PC-3) was 2.3 µg/mL (≈ 4.84 µM) and the EC50 (A-431) was 1.2 µg/mL (≈ 2.52 µM). It also gave an EC50 (HCT-8) of 1.3 µg/mL (≈ 2.73 µM).
In the case of `CC1(C)C(=O)C(C(=O)/C=C/c2ccccc2)=C(O)C(C)(C)C1=O`, the EC50 (KB [1]) is reported as 3.8 µg/mL (≈ 12.2 µM), the EC50 (KB [2]) is reported as 7.3 µg/mL (≈ 23.4 µM) and the EC50 (A549) is reported as over 5 µg/mL. The EC50 (1A9) was 4.6 µg/mL (≈ 14.7 µM), the EC50 (HUVEC [3]) was 2 µg/mL (≈ 6.4 µM) and the EC50 (HUVEC [4]) was under 4 µg/mL. For the same compound, the EC50 (PC-3) was 11.1 µg/mL (≈ 35.5 µM), the EC50 (A-431) was 10.5 µg/mL (≈ 33.6 µM) and the EC50 (HCT-8) was 5 µg/mL (≈ 16 µM).
`CCCC1=C(OC)C(CCC)(CCC)C(=O)/C(=C(O)\C=C\c2ccccc2)C1=O` showed an EC50 (KB [1]) of 0.8 µg/mL (≈ 2.02 µM), an EC50 (KB [2]) of 0.6 µg/mL (≈ 1.51 µM) and an EC50 (A549) of 1.4 µg/mL (≈ 3.53 µM). The EC50 (1A9) was 1.5 µg/mL (≈ 3.78 µM), the EC50 (PC-3) was 3.3 µg/mL (≈ 8.32 µM) and the EC50 (A-431) was 1.9 µg/mL (≈ 4.79 µM). The EC50 (HCT-8) was 1.4 µg/mL (≈ 3.53 µM).
In the case of `COC1=C(C)C(=O)/C(=C(O)/C=C/c2ccccc2OC)C(=O)C1(C)C`, the EC50 (KB [1]) is reported as 2.8 µg/mL (≈ 8.18 µM), the EC50 (KB [2]) is reported as 3.3 µg/mL (≈ 9.64 µM) and the EC50 (A549) is reported as 2.4 µg/mL (≈ 7.01 µM). The EC50 (1A9) was 2.5 µg/mL (≈ 7.3 µM), the EC50 (HUVEC [3]) was 1.7 µg/mL (≈ 4.97 µM) and the EC50 (HUVEC [4]) was under 4 µg/mL. For the same compound, the EC50 (PC-3) was 15.6 µg/mL (≈ 45.6 µM), the EC50 (A-431) was 6.6 µg/mL (≈ 19.3 µM) and the EC50 (HCT-8) was 4.1 µg/mL (≈ 12 µM).
`COC1=C(C)C(=O)/C(=C(O)/C=C/c2ccc(O)cc2)C(=O)C1(C)C` was tested, and the EC50 (KB [1]) was 3.8 µg/mL (≈ 11.6 µM), the EC50 (KB [2]) was 3.8 µg/mL (≈ 11.6 µM) and the EC50 (A549) was 3.1 µg/mL (≈ 9.44 µM). It also gave an EC50 (1A9) of 2.9 µg/mL (≈ 8.83 µM), an EC50 (HUVEC [3]) of 4 µg/mL (≈ 12.2 µM) and an EC50 (HUVEC [4]) of under 4 µg/mL. For the same compound, the EC50 (PC-3) was over 20 µg/mL, the EC50 (A-431) was 14.9 µg/mL (≈ 45.4 µM) and the EC50 (HCT-8) was 14.8 µg/mL (≈ 45.1 µM).
